Measurements from different studies.
Each line is one published result; the experiments were not run side by side.
Technique: competition with immobilised ligand
RPS6KA1 N-terminal kinase domain: Ribosomal protein S6 kinase alpha-1, N-terminal kinase domain (RPS6KA1, Homo sapiens, UniProt Q15418)
RPS6KA1 C-terminal kinase domain: Ribosomal protein S6 kinase alpha-1, C-terminal kinase domain (RPS6KA1, Homo sapiens, UniProt Q15418)

SMILES	target	effect on	concentration	remaining binding
O=C(NS(=O)(=O)c1ccc(NCC2CCOCC2)c([N+](=O)[O-])c1)c1ccc(N2CCN(Cc3ccc(C(F)(F)F)cc3-c3ccc(Cl)cc3)CC2)cc1Oc1cnc2[nH]ccc2c1	RPS6KA1 N-terminal kinase domain	cell-free assay	1 µM	95%
CN(c1nccc(-c2cnn3ncccc23)n1)C1CC1	RPS6KA1 N-terminal kinase domain	binding	1 µM	100%
CO[C@@H](C)c1c(Nc2ccc([C@@H](N(C)C(=O)C3CCS(=O)(=O)CC3)C(F)(F)F)cc2)cnc2cc(Cl)nn12	RPS6KA1 C-terminal kinase domain	cell-free assay	1 µM	99%
COc1ncc2cc3ccccc3nc2c1C#N	RPS6KA1 C-terminal kinase domain	cell-free assay	5 µM	49%
CC1CCCN1c1nccc(-c2cnn3ncccc23)n1 (centres unmarked)	RPS6KA1 N-terminal kinase domain	binding	1 µM	100%
O=C(NCC1CCOCC1)c1n[nH]cc1NC(=O)c1c(F)cccc1F	RPS6KA1 N-terminal kinase domain	binding	1 µM	93%
O=C(c1ccc(Nc2nccc(-c3cc4ccccc4s3)n2)cc1)N1CCC(N2CCCC2)CC1	RPS6KA1 N-terminal kinase domain	binding	1 µM	100%
N[C@H]1CCN(c2nccc(-c3cnn4ncccc34)n2)C1	RPS6KA1 N-terminal kinase domain	binding	1 µM	100%
CCS(=O)(=O)c1cc2cc(C[C@@](O)(CC(C)(C)c3ccc(F)cc3C(N)=O)C(F)(F)F)[nH]c2cn1	RPS6KA1 N-terminal kinase domain	cell-free assay	1 µM	100%
C[C@H]1CCN(c2nccc(-c3cnn4ncccc34)n2)C1	RPS6KA1 N-terminal kinase domain	binding	1 µM	94%
CS(=O)(=O)NCC[C@H](NC(=O)c1cncc2c1cnn2-c1ccc(F)cc1)c1ccnc(S(C)(=O)=O)c1	RPS6KA1 N-terminal kinase domain	cell-free assay	1 µM	100%
COc1cnc(Nc2cccc(S(N)(=O)=O)c2)nc1N1CCN(c2ccccc2)CC1	RPS6KA1 N-terminal kinase domain	binding	1 µM	100%
CN(C)c1ncc(F)c(-c2cnn3ncccc23)n1	RPS6KA1 N-terminal kinase domain	binding	1 µM	100%
FC(F)(F)Oc1cccc(-c2cnc3ccc(-c4ccncc4)nn23)c1	RPS6KA1 N-terminal kinase domain	binding	5 µM	63%
C=CC(=O)N1CCC(C(=O)NCC(=O)N2CCN(c3nc(-c4cnc(N)nc4C(F)F)nc(N4CCOCC4)n3)CC2)CC1	RPS6KA1 N-terminal kinase domain	binding	1 µM	100%
Cc1cnn2ncc(-c3ccnc(N(C)C)n3)c2c1	RPS6KA1 N-terminal kinase domain	binding	1 µM	100%

SMILES	target	effect on	concentration	remaining binding
C[C@@H]1CN(c2cc(-c3n[nH]c4ccc(OC5(C)CC5)cc34)ncn2)C[C@H](C)O1	RPS6KA1 N-terminal kinase domain	cell-free assay	0.1 µM	97%
O=C(c1ccc(Nc2ncc(Cl)c(-c3cc4ccccc4s3)n2)cc1)N1CCC(N2CCCC2)CC1	RPS6KA1 N-terminal kinase domain	binding	1 µM	63%
CCN1CCN(Cc2ccc(C(=O)Nc3ccc(C)c(Oc4ccc5c(c4)CC(=O)N5)c3)cc2C(F)(F)F)CC1	RPS6KA1 N-terminal kinase domain	binding	1 µM	91%
Nc1ncc2c(n1)-c1c([nH]c3ccc(C#CC4CC4)cc13)CCCC2	RPS6KA1 C-terminal kinase domain	binding	1 µM	86%
O=C(NCCCN1CCOCC1)c1ccc(Nc2nccc(-c3cc4ccccc4s3)n2)cc1	RPS6KA1 N-terminal kinase domain	binding	1 µM	87%
O=C(NCc1ncc(C(F)(F)F)cc1Cl)c1ccc2c(c1)C1(CCS(=O)(=O)CC1)[C@H](C1CC1)N2S(=O)(=O)c1ccc(F)cc1	RPS6KA1 C-terminal kinase domain	cell-free assay	1 µM	99%
O=C(c1ccc(Nc2ncc(Cl)c(-c3ccc(Cl)s3)n2)cc1)N1CCC(N2CCCC2)CC1	RPS6KA1 C-terminal kinase domain	binding	1 µM	72%
c1cncc(-c2cccc(Nc3nccc(NC4CCCCC4)n3)c2)c1	RPS6KA1 N-terminal kinase domain	binding	10 µM	9.9%
CN(C)c1ncnc(-c2ccc3nc(Nc4cc(CN5CCN(C(=O)CC(F)(F)F)CC5)ccn4)[nH]c3c2)c1Cl	RPS6KA1 C-terminal kinase domain	cell-free assay	1 µM	98%
CN(CCCC(F)(F)F)c1nccc(-c2cnn3ncccc23)n1	RPS6KA1 N-terminal kinase domain	binding	1 µM	100%
C[C@@H](c1ccc(-n2cnc3c(N)ncnc32)cc1)N1CCc2nn(C)c(Cc3ccccc3)c2C1=O	RPS6KA1 N-terminal kinase domain	binding	0.1 µM	96%
O=C(Nc1cccnn1)N1CC(C/C=C/c2cncc(Oc3ccc(C(F)(F)F)cn3)n2)C1	RPS6KA1 C-terminal kinase domain	cell-free assay	1 µM	92%
COc1cnc(Nc2cccc(S(N)(=O)=O)c2)nc1N1CCN(c2ccccc2)C(=O)C1	RPS6KA1 C-terminal kinase domain	binding	1 µM	92%
O=C(NCCCN1CCOCC1)c1ccc(Nc2ncc(Cl)c(-c3ccc(Cl)s3)n2)cc1	RPS6KA1 N-terminal kinase domain	binding	1 µM	55%
O=C(Nc1c[nH]nc1C(=O)NC1CCNCC1)c1cc(F)cc(F)c1	RPS6KA1 N-terminal kinase domain	binding	1 µM	100%
CNC(=O)[C@@H]1CC[C@@H](n2c(-c3ccc4cnccc4c3)nc3ccc(C(=O)NCc4cccc(C(N)=O)c4)cc32)C1	RPS6KA1 C-terminal kinase domain	binding	1 µM	100%
